Results as given in PMC2753677 (Biochemistry, 2009).
Entries after “also recorded” stand apart in the source; their conditions may differ.

Key:
mouse (His)6-CypC = mouse (His)6-CypC (Mus musculus, UniProt P30412); test: protease-free PPIase assay, CypC; assay type: biochemical
Par14 = Par14 (Homo sapiens, UniProt Q9Y237); test: PPIase inhibition, Par14; assay type: biochemical
Human CypB = Human CypB (Homo sapiens, UniProt P23284); test: protease-free PPIase assay, CypB; assay type: biochemical; details: up to a concentration of 30 μM
Sequence of Human CypB (P23284 34-216): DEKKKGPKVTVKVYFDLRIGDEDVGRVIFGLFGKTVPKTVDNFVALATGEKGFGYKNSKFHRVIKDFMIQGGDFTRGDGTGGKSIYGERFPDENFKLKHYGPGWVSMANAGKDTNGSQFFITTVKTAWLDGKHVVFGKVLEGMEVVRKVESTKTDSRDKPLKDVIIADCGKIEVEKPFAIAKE

FKBP12 = FKBP12 (Homo sapiens, UniProt P62942); test: PPIase inhibition, FKBP12; assay type: biochemical
Sequence of FKBP12 (P62942 whole entry, species assumed): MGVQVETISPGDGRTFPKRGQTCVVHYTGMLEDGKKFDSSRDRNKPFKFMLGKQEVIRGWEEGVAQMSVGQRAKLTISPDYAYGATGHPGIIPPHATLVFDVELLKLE

[1] = test system: CypA-induced chemotaxis of mouse CD4+ T cells; test: Boyden chamber chemotaxis assay, CypA-induced; assay type: cell-based; details: 2 μM compound, 100 ng/ml CypA, activated mouse CD4+ T cells, 50 min
How it was run: (§1)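 Mouse spleen cells (3×10^6/well) stimulated overnight with ConA 10 μg/ml in Click's medium + 5% FCS, 37°C, 5% CO2; CD4+ T cells isolated by MACS negative depletion. 104 cells placed in upper wells of 48-well Boyden chamber (5-μm polycarbonate membrane). Lower wells: RPMI-1640 + 1% BSA with recombinant human CypA or recombinant CypB. Test compound added to top and bottom wells. 50 min, 37°C. Membrane Wright-Giemsa stained; chemotactic index = migrated cells/mean medium-alone.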

CypA [2] = target: T1, CypA (Homo sapiens, UniProt P62937); test: isothermal titration calorimetry; assay type: binding
T1 sequence (P62937 whole entry): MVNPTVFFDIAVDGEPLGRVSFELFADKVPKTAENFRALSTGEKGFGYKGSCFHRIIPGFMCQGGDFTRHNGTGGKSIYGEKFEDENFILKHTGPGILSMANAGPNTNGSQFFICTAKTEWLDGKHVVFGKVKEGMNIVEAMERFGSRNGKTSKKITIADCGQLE

[3] = test system: RANTES-induced migration of mouse CD4+ T cells; test: Boyden chamber chemotaxis assay, RANTES-induced; assay type: cell-based; details: 1 ng/ml mouse RANTES, activated mouse CD4+ T cells (data not shown)
[4] = test system: CypB-induced chemotaxis of mouse CD4+ T cells; test: Boyden chamber chemotaxis assay, CypB-induced; assay type: cell-based; details: 2 μM compound, 200 ng/ml CypB, activated mouse CD4+ T cells, 50 min
How it was run: as §1

[5] = ITC control titration of CsA with compound 1; assay type: binding; details: syringe 1, cell CsA; n.s. = no signal of heat formation
CypA [6] = target: T1, CypA; test: protease-free PPIase assay, CypA; assay type: biochemical; details: 35 mM HEPES pH 7.8, 283 K, Suc-Ala-Ala-Pro-Phe-pNA 60 μM

Sequence of mouse (His)6-CypC (P30412 whole entry): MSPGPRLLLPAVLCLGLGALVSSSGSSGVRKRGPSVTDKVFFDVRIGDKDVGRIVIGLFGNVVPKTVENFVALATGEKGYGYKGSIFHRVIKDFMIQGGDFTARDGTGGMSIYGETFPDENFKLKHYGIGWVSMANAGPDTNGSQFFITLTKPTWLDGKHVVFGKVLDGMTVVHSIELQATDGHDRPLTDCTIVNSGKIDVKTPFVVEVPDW
Sequence of Par14 (Q9Y237 whole entry): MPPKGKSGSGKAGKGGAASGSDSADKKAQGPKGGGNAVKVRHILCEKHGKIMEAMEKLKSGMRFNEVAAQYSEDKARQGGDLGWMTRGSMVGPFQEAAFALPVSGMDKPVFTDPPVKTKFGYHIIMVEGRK

Row | Molecule | Ki (mouse (His)6-CypC; CypC, 35 mM HEPES pH 7.8, 283 K, Suc-Ala-Ala-Pro-Phe-pNA 60 μM) [µM] | response of PPIase activity of CypC (mouse (His)6-CypC; up to a concentration of 30 μM) | influence on Par14 (Par14) | response of PPIase activity of CypB (Human CypB) | Ki (FKBP12) [µM] | inhibition of CypA-induced chemotaxis [1] | association constant KA (CypA [2]; competition ITC approach, calculated by eq. 2, 293 K) [M⁻¹] | binding enthalpy ΔH (CypA [2]; competition ITC approach, calculated by eq. 3, 293 K) [kcal/mol] | Kd (CypA [2]; read-out: dissociation constant KD, ITC probe of CsA/compound 1 competition) [µM] | effect on RANTES-induced cell migration [3] | effect on CypB-induced chemotaxis [4] | KA [5] | Ki (CypA [6]) [µM]
1 | O=C(c1cc(-c2cc(F)cc([N+](=O)[O-])c2O)cc([N+](=O)[O-])c1O)C1CCc2ccccc21 (stereo not shown) [Compound 1] | > 100 | did not respond | does not influence | did not respond | 38 ± 8 | almost completely; also recorded: specifically inhibited | 44000 | -2.8 | 22.6 | not impacted | barely impacted; also recorded: not influenced | n.s. | 
2 | [O-(CF-NH(CH2)2NHC(O)CH2-)D-Ser]^8CsA |  |  |  |  |  |  |  |  |  |  |  |  | 0.0024 ± 0.0003
